Compound activity (PubChem BioAssay)
A selection: hits, their analogues and other compounds. The true share with any hit is near 2.5%.
GalR3 antag: GalR3 antagonists in HEK293 cells, primary screen, cell-based, fluorescence readout; Galanin receptor type 3 (Homo sapiens), O60755; AID 651719, 2012; inhibition, % at 3 µM; 0.44% of 360,000 active; HEK293 GalR3-CNG cAMP membrane potential fluorescence; galR3 body fused to GalR1 C-terminus;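 active = inhibition above the screen-wide average plus 3 SD, cut at about 13% in these data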;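 also: forskolin and galanin both at EC90 stimulate the cells; cAMP rise reported by CNG channel membrane potential dye signal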
MsrA act: bovine MsrA enzyme activators, primary screen, biochemical, absorbance, HTS | activation, % at 10.6 µM | purified bovine MsrA, absorbance read-out | AID 602163, 2012 | Methionine sulfoxide reductase A (Bos taurus) | 0.3% of 360,000 active; in the data active = activation above about 7.5%
NR2E3 ag-1: NR2E3 agonists in two-hybrid cells, primary screen, cell-based, luminescence, CHO-S, Gal4-NCOR/VP16-NR2E3 | Photoreceptor-specific nuclear receptor (Homo sapiens), Q9Y5X4 | luciferase | inhibition of corepressor binding, % at 3.98 µM | 0.35% of 360,000 active | AID 602229, 2012;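 active = inhibition above the mean of all tested compounds plus 3 SD, cut at about 70% in these data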;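 also: higher means lower luciferase signal from less NR2E3 corepressor binding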
Target sequence (Q9Y5X4 whole entry, looked up, the tested form may be a part): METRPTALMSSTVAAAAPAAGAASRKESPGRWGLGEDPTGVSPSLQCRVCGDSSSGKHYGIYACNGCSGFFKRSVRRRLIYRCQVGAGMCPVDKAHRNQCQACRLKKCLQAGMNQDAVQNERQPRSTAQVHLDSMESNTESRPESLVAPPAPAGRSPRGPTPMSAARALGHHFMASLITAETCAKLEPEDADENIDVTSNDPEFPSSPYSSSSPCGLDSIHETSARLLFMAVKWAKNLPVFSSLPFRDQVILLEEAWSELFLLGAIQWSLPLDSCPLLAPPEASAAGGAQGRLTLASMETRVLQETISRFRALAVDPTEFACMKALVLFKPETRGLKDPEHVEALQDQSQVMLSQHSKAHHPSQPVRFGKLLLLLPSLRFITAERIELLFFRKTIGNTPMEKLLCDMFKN
MsrA inh: bovine MsrA enzyme inhibitors, primary screen, biochemical, absorbance, HTS. Methionine sulfoxide reductase A (Bos taurus). purified bovine MsrA, absorbance read-out. inhibition, % at 15.5 µM. 0.75% of 360,000 active. AID 651718, 2012; in the data active = inhibition above about 4.5%
NadD inh: inhibitors of S. aureus NadD, primary screen, biochemical, colorimetric, uHTS. AID 602399, 2012. Nicotinate-nucleotide adenylyltransferase NadD (Staphylococcus aureus N315). 0.78% of 360,000 active. purified NadD enzyme, colorimetric absorbance read-out. inhibition, % at 20 µM; in the data active = inhibition above about 26%
NR2E3 ag-2: inhibitors of NR2E3-RetCOR corepressor binding, primary screen, NR2E3 agonist project, biochemical, TR-FRET, GST-NR2E3, biotin-RetCOR; Photoreceptor-specific nuclear receptor (Homo sapiens), Q9Y5X4; 1536-well; inhibition of corepressor binding, % at 4.78 µM; 0.12% of 320,000 active;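 active = percent inhibition above the cutoff of mean plus 3 SD of all tested compounds, set per screening campaign, cut at about 20% in these data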
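Test system: GST-NR2E3 and biotin-RetCOR proteins | Quantity: 1.35 nM GST-tagged NR2E3 final | Medium: Tris pH 7.5 | Also added: 7 nM biotin-RetCOR | Dosing: Compound at 4.8 µM, single dose | Timing: 5 h at 4 °C | Detection: Time-resolved FRET | Read-out basis: Percent inhibition | Benchmarks: Biotin wells as high control, 0.6% DMSO wells as low control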
GalR3 antag conf: GalR3 antagonist hit confirmation, cell-based, fluorescence, triplicate; shares compounds with GalR3 antag; HEK293 GalR3 CNG cAMP biosensor, membrane potential fluorescence; galR3 fused to GalR1 carboxy tail; challenged with forskolin and galanin at EC90; inhibition, % at 3 µM; 59% of 1,600 active;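 active = inhibition above the primary screen's cutoff, the mean inhibition of all screened compounds plus 3 SD, cut at about 13% in these data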
HEK-CNG parental: nonspecific cAMP agonists in parental HEK-CNG cells, counter-screen for GalR3 antagonist project, cell-based, fluorescence, high throughput; activation, % at 3 µM; HEK293-CNG parental cells, cAMP membrane potential fluorescence; normalised: DMSO wells 0%, forskolin wells 100%; 10% of 1,600 active; shares compounds with GalR3 antag; in the data active = activation above about 1.3%
Of the large screens only hits and unclear results are named; the others gave an inactive call (follow-up assays come after a bar, where shown).

O=C1NC(Cc2ccccc2)C(=O)N1Cc1ccccc1 (stereo not given)	none (no result: NR2E3 ag-2)
Cc1ccc(OCC(=O)Nc2cc(S(=O)(=O)N3CCCCC3)ccc2C)c([N+](=O)[O-])n1	GalR3 antag 13 | GalR3 antag conf inactive | HEK-CNG parental inactive
Cc1ccc(N=C2NC(=O)/C(=C/c3cccnc3)S2)cc1C	GalR3 antag 15.0 | GalR3 antag conf inactive | HEK-CNG parental inactive
O=S(=O)(c1ccccc1)c1ncc(C(F)(F)F)cc1O	none
C#Cc1ccc([C@H]2C=C(C(=O)NCc3ccccc3)O[C@@H](OCC)[C@@H]2CCCO)cc1	none
CC(C)C[C@H]1CNC(=S)N1CC1CCCN1C[C@H](Cc1ccc(O)cc1)N1C[C@H](Cc2ccccc2)N(CC2CCCCCC2)C1=S (stereo not given in full)	none (no result: NR2E3 ag-2)
COc1cc(NC(=O)COc2cccc(C)c2C)ccc1NC(=O)c1ccco1	GalR3 antag 14 | GalR3 antag conf inactive | HEK-CNG parental inactive
O=C(CCn1c(=O)oc2ccccc21)NCCC1=CCCCC1	none
O=C(Nc1ccc(NS(=O)(=O)c2ccccc2)cc1)c1ccc(Cl)cc1	none
COc1cc(/C=N/NC(=S)N/N=C/c2cc(OC)c(OC)c(OC)c2)cc(OC)c1OC	GalR3 antag 19.7 | GalR3 antag conf 15.5 | HEK-CNG parental inactive
Cc1ccc(C)c(N(C)C(=O)c2cc3c(=O)[nH]c4ccc(C)cc4c3s2)c1	GalR3 antag 15.8 | GalR3 antag conf 19.2 | HEK-CNG parental 3.2
COC1=C/C(=C/c2c(N)n3nc(CC(=O)N4CCCCC4)sc3nc2=O)C=CC1=O	none (no result: GalR3 antag, MsrA inh)
O=C(COC(=O)c1n[nH]c2ccccc12)Nc1ccc(S(=O)(=O)N2CCCC2)cc1	GalR3 antag 104 | GalR3 antag conf 110 | HEK-CNG parental inactive
Cc1ccc(NC(=S)N/N=C/c2c(C)[nH]c3ccccc23)cc1	none
O=C(O)CNC(=S)N(Cc1ccccc1Cl)C1CCCCC1	GalR3 antag 14.4 | GalR3 antag conf inactive | HEK-CNG parental inactive
COc1cccc(N2C(C(C)=O)=NN(c3ccccc3)C2c2ccc(N3CCOCC3)cc2)c1 (stereo not given)	none
O=S(=O)(c1ccccc1)c1ncc(C(F)(F)F)cc1Cl	GalR3 antag 15.4 (no result: NR2E3 ag-2) | GalR3 antag conf 23.8 | HEK-CNG parental inactive
COc1ccc(CNC(=O)[C@@H](C)NC(=O)[C@@H]2Cc3ccccc3CN2)cc1	GalR3 antag 19.5 | GalR3 antag conf inactive | HEK-CNG parental inactive
O=C(/C=C/c1cn(-c2ccccc2)nc1-c1cccnc1)NCCN1CCOCC1	GalR3 antag 17.8 | GalR3 antag conf 14.0 | HEK-CNG parental inactive
CCOc1ccc(-c2noc(-c3ccncc3)n2)cc1OCC	none
NC1=NC[C@H](Cc2ccc(O)cc2)N1CCc1cccc(F)c1	none (no result: GalR3 antag) | GalR3 antag conf inactive | HEK-CNG parental inactive
CC(Oc1ccc(Cl)cc1Cl)C(=O)Nc1cccc(O)c1 (stereo not given)	GalR3 antag 14.5 | GalR3 antag conf 15.1 | HEK-CNG parental inactive
COc1ccc(C(=O)N2CC3(C)C4CCC3(C)C2(C#N)C4)cc1OC (stereo not given)	none
COc1cc(C(Nc2ccc(S(=O)(=O)N3CCC(C)CC3)cc2)C(=O)NCC2CCCO2)cc(OC)c1OC (stereo not given)	none
COCC1OC(OC(C)C(O)c2cnc3nc(N)[nH]c(=O)c3n2)C(O)C(OC)C1O (stereo not given)	none (no result: NR2E3 ag-2)
COc1cc(O)c(C(CCN2CCN(c3ccccc3)CC2)c2ccc3c(c2)OCO3)c(OC)c1 (stereo not given)	none
CCOC(=O)Cn1nnnc1C(C(C)C)N(Cc1cccs1)Cc1cc2cc(C)ccc2[nH]c1=O (stereo not given)	GalR3 antag 37 | GalR3 antag conf 28 | HEK-CNG parental inactive
C=CCN(c1ccccc1)S(=O)(=O)c1cccc(C(=O)NC2CCN(Cc3ccccc3)CC2)c1	GalR3 antag 89 | GalR3 antag conf 62 | HEK-CNG parental 1.4
O=C(CN(Cc1cccs1)C(=O)CSc1nnc(COc2ccccc2)o1)NC1CCCCC1	GalR3 antag 13 | GalR3 antag conf inactive | HEK-CNG parental inactive
CN(C)S(=O)(=O)c1ccc(Cl)c(C(=O)NCCNC(=O)c2cc(S(=O)(=O)N(C)C)ccc2Cl)c1	GalR3 antag 13 | GalR3 antag conf inactive | HEK-CNG parental inactive
COc1ccc(/C=N/NC(=O)c2cc(-c3ccccc3OC)nc3ccccc23)cc1COC(C)=O	none
CN1C(=O)C(CC(=O)Nc2ccc(F)cc2)N(Cc2cccs2)C1=S (stereo not given)	GalR3 antag 15.5 | GalR3 antag conf inactive | HEK-CNG parental inactive
COc1cccc(-c2nc(CS(=O)(=O)CC(=O)Nc3ccc(F)cc3F)c(C)o2)c1	none
Cc1cc(C)c(C#N)c(SCc2[nH]nc3c2C(c2ccc(F)cc2)C(C#N)=C(N)O3)n1 (stereo not given)	GalR3 antag 18.5 | GalR3 antag conf 39.1 | HEK-CNG parental 4.4
COc1cc(/C=C2\SC(c3ccc(C)cc3)=NC2=O)ccc1O	GalR3 antag 17 | GalR3 antag conf inactive | HEK-CNG parental inactive
COc1cccc2[nH]c3c(N4CCCC(C)C4)ncnc3c12 (stereo not given)	GalR3 antag 83.6 | GalR3 antag conf 94.4 | HEK-CNG parental inactive
CCOC(=O)c1ccccc1NC(=O)CN(c1ccccc1C)S(C)(=O)=O	none
CCc1nc2sc(C#N)c(N)c2c2c1CCCC2	GalR3 antag 41.9 | GalR3 antag conf 56.6 | HEK-CNG parental inactive
CC(C)=CCOc1ccc([C@@H]2COc3c(ccc4c3C=CC(C)(C)O4)C2)c(O)c1	GalR3 antag 19 | GalR3 antag conf 18 | HEK-CNG parental 22
COC1CC(C)C(OC)c2cc(O)cc(c2O)NC(=O)C(C)=CC=CC(C)C(OC(N)=O)C(C)=CC(C)C1OC (stereo not given)	none (no result: NR2E3 ag-2)
Cc1nc(N)c(C#N)c(-c2cccnc2)c1C	none
COc1ccc(-c2nc(C#N)c(NCc3ccc(F)cc3)o2)cc1OC	GalR3 antag 13.4 | GalR3 antag conf 25.0 | HEK-CNG parental inactive
